Source: the RNAGym collection of RNA variant scans (doi:10.1126/science.aae0568)
Fewer inactive variants are shown than the library holds.

B1: tRNA (parent)
chain: GUUCCGUUGGCGUAAUGGUAACGCGUCUCCCUCCUAAGGAGAAGACUGCGGGUUCGAGUCCCGUACGGAACG

Variants of: B1
Assay: yeast fitness relative to wild type (ratio to wild type); higher = fitter; tRNA-Arg(CCU), competitive growth, 37 C, YPD
Outline: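 For this measurement, the tRNA-Arg(CCU) gene was varied by chemical synthesis at a 3% per-site mutation rate across 69 sites, and each variant was placed at the native genomic locus in Saccharomyces cerevisiae. The pooled strains went through a 24-hour competition in YPD at 37°C in six parallel replicates, with amplicons from start and end populations read by 100-nucleotide paired-end sequencing. Darwinian fitness relative to wild type followed from the change in each genotype's frequency. Genotypes needed ≥ 100 starting reads, and estimates < 0.5 were set to 0.5.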

Variant | yeast fitness
GUUCCGUUGGCGUAAUGGUAAUGCGUCUGCCUCCUAAGGAGGAGACUGCGGGUUCGAGUCCCGUACGGAACG | 0.697
GUUCCGUUGGCGUAAUGGUAACGCGUCUCCCUCCUAAGAAGAAGACUGCGGGUUCGAGUCCCGUCCGGAACG | 0.837
GUUCGGUUGGCGUAAUGGUAACGCGUCUCCCUCUUAAGGAGAAGACUGCGGGUUCGAGUCCCGUACGGAACG | 0.599
GUUCCGUUGGAGUAAUGGUAACGCGUCUCCAUCCUAAGGAGAACACUGCGGGUUCGAGUCCCGUGCGGAACG | 0.553
GUUCCGUUGGCGUAAUGGUAACGCGUCUCCCUCUAAAGGAGAAGACUGCGGGUUCGAGUCCCGUACGGAACG | ≤ 0.5
GUUCCGUUGGCGUAAUCGUAACGCGUAUCCCUCCUAAGGAGAAGACUGCGGGUUCGAGUCCCGUACGGAACG | 0.674
GUUCCGUUGCCGUAAUGGUAACGCGUCUUCCUCCUAAGGAGAAGACUGCGGGUUCGAGUCCCGUACGGAACG | 0.589
GUUCCGUUGACGUAAUGGUAACGCGUCUCCCUCCCAAGGAGAAGACUGCGGGUUCGAGUCCCGUACGGAACG | 0.582
GUUCCGUUGGCGUAAUACUAUCGCGUCUCCCUCCUAAGGAGAAGACUGCGGGUUUGAGACCAGUACGGAACG | ≤ 0.5
GUUCCGUUGGCGUAAUGGUAACGCGUCUCCCUCAUAAGGAGAAGACUGCGGGAUCGAGUCCCGUACAGAACG | ≤ 0.5
GUUCCGUUGGCGUAAUGGUAACGCGUCUGCCUCCUAAGGAGAAGACUGCGGGUUCGAGUCCCGUACGGCACG | 0.628
GUUCCGUUGGUGUAAUGGUAACGCGUCUCCCUCAUAAGGAGAAGACUGCGGGUUCGAGUCCCGUACGGAGCG | 0.581
GUCCCGUUGGCGUAAUGGUAACGCGUCUCCCUCCUAAGGAGAAGACUGUGGGUUCGAGUCCCGUACGGACCG | 0.751
GUUCCGUUGGCGUAAUGGUAACGCGUCUCCCUCCUGAGGAGAAGACUACGGGGUCGAGUCCCGUACGGAACG | ≤ 0.5
GUUCCGUUGGCGUAAUGGUAAGGCGUCUCCCUCCUAAGGAGAAGACUGAGGGUUCCACUACCGUACGGAACG | ≤ 0.5
GUUCAGUUGGCGUAAUGGUAACGCGUCUCCCUCCUAAGGAGACGUCUGCGGGCUCGAGUCCCGUACGGAACG | 0.615
GUUCCGUUGGCGUAAUGGUAACGCGUCUGCCUCCUAGGGAGAAGACUGCGGGUUCGAGUCCCGUACGGAACG | 0.599
GUUCCGUUGGCGUAAUGGUCACGAGUCUCCCUCCUCAGGAGAAGACUCCGGGUUCGAGUCCCGUACGGAACG | ≤ 0.5
GUUCCGUUGGCGUAAUGGUAACGCGUCUCCCUCCUCAGGAGAAGACACCGGGUGCGAGUCCCGUCCAGAACG | ≤ 0.5

Variant | yeast fitness
GUUCCGUUGGCGUAAUGGUAACGCGUCUCCCUCCUAAGGAGGAGUCUGCCGGUUCGAGUCCCGUACGGAACG | ≤ 0.5
GUUCCGUUGGCGUAAUGGUAACGCGUCUCUCUCCUAAGGAGAAGACUGCGGGUUCGAGUCCCGUACAGAACG | 0.921
GUUCCGUUGGCGUCAUGGUAAGGCCUCUCCCUCCUAAGGAGGAAACUGCGGGUUCGAGUCGCGUACGGAACG | ≤ 0.5
GUUCCGUUGGCGUAAUGGUAACGCGUCUGCCUCCUUAGGAGAAGACUGUGGGUUCGAGUCCCGUACGGAACG | 0.538
GUUCCGUUGGCGUAAUGGUACCGCGUCUCCCUCCUAAGGAGAAGACUGCGGGUUCGUGUUCUGUAUGGAACG | 0.612
GUUUCGUUGGCGUAAUGGUAACGCGACUCCCUCCUAGGGAGAAGACUGCGGGUUCGAGUCCCGUACGGAACG | ≤ 0.5
GUUCCGUUGGCGCAAUGGUAAUGCGUCUCCCUCCUAACGAGAAGACUGCGGGUUCGAGUCCCGUACGGAUCG | ≤ 0.5
GUUCCGUUCGCGUAAUGGUAUCGCGUCUCCCUCCUAAGGAGAAGACUGCGGGUUCGAGUCCCGUACGGAACG | 0.509
GUUCCGUUGGCGUAAUGGUAACGCGUCUCCCUCCUAAGGAGCAGAGUGCGGAUUCGAGUCCCGUACGGAACG | ≤ 0.5
GUUCCGUUGGCGUAAUGGUGACGCAUCUCCCUCCUAAGGAGAAGACUGCGGGUUAGAGUCCCGUACGGAACG | ≤ 0.5
GUUCCGUUGGCGUAAUGGUAACGCGUAUCCCUCCUAAGGAGUAGACUGCGGGUUCGAGUCCCGUACCGAACG | 0.613
GUUCCGUUGGCGUAAGGGUAACGCGUCUCCCUCCUAAGGAGAAGAAUGCGGGUUCGAGUCCCGUACGGAACG | 0.754
GUUCGGUUGGCGUAAUGGUAAUGCGUCUCCCUCCUAAGGAGAAGACUGCUGGUUCGAGUCCCGUACGGAACG | 0.563
GUUCCGUUGGCGUAAUGGUACCGCGUCUCCCUCCUUAGGAGAAGAGUGCGGGUUCGAGUCCAGUACGGCACG | ≤ 0.5
GUUCAGUUGGCGUAAUGGUAAUGCGUCUCCCUCCUAAGGAGAAGACUGCGCGUUCGAGUCCCGUACGGAACG | ≤ 0.5
GUUACGUUGGCGUAAUGAUCACGCGGUUCCCUCCUAAGGAGAAGACUGUGGGUUCGAGUCCCGUACGGAACG | ≤ 0.5
GUUCCGUUGGCGUAAUGGUAACGCGUCUCCCUCCUAAGGAGAAGGCUGCGGGUUCGAGUCCUGUAAGGAACG | ≤ 0.5
GUACGGUUGGCGUAAUGGUAUUGCGUCUCCCACCUAAGGAGAAGACUGGGGGUUCGAGUCCCGUACGGAACG | 0.599
